Source: PubChem
The list is not random: actives were taken first. Their share in the collection is about 2.8%.
E-selectin induc: induces E-selectin expression in human endothelial cells; P16581; HUVEC E-selectin immunofluorescence imaging; normalized: neutral wells 0, TNF-alpha wells 100; activation, % at 7.58 µM; hit rate 0.37% among 260,000;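 active = mean E-selectin-positive cell signal at least 10% of the positive control, reached in at least 60% of replicates, without over 20% cell loss; inconclusive = no rule given, readout overlaps actives, possibly toxicity-flagged; inactive = the rest, including those meeting only one limit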
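Test system – human umbilical vein endothelial cells (HUVEC), E-selectin induction · Input – 3,000 HUVEC seeded per well · Buffer or medium – EGM-2, gelatin · Compound dosing – single-point compound dose · Detection – immunofluorescence imaging · Measure – percent E-selectin-positive cells · Controls – TNF-alpha high, DMSO low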
DENV2 CPE rescue: inhibitors of DENV2 cytopathic effect | DENV2-infected cells, cytopathic effect rescue, plate reader | CPE inhibition, % at 9.99 µM | hit rate 1.7% among 350,000 | AID 651640; in the data active = CPE inhibition above about 20%, passing the limit was not always enough; inconclusive = no clear call, values can overlap the other calls; tested in BHK-21 cells
SIRT5 block: blocks human SIRT5 desuccinylation of peptide | Q9NXA8 | Purified SirT5, succinyl-peptide AMC, trypsin-coupled fluorescence | inhibition, % at 15 µM | hit rate 1.1% among 330,000 | AID 652115; in the data active = inhibition above about 15%; inconclusive = no clear call, values can overlap the other calls
Target sequence (Q9NXA8 whole entry, looked up): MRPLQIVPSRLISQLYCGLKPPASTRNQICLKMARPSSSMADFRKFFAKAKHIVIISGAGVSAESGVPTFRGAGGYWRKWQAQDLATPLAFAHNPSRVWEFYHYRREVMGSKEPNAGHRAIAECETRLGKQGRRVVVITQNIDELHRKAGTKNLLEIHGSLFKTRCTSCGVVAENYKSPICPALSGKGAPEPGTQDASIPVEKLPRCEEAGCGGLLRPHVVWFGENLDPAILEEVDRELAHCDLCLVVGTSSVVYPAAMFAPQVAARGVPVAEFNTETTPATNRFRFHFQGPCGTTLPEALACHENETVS
Large screens that a line does not name were inactive.

COCCN(C(=S)Nc1cc(C)cc(C)c1)C(C)c1cccs1 (stereo not drawn)	none
Cc1noc(C)c1NC(=O)Nc1ccc2c(c1)CC(=O)N([C@H](C)CO)C[C@H](C)[C@@H](CN(C)S(=O)(=O)c1ccccc1)O2	none
CCOC(=O)c1c[nH]c2ccc3ccccc3c2c1=O	none
O=C(Nc1ccc(CN2CCOCC2)cc1)c1ccc(Cl)cc1Cl	SIRT5 block 18.0 (no result: E-selectin induc)
O=C(c1ccccc1F)N1C[C@@H]2[C@H](c3ccccc31)[C@H](CO)N2C(=O)c1ccncc1	none
CCCNC(=O)Nc1ccc2c(c1)C(=O)N(C)C[C@@H](OC)[C@H](C)CN(Cc1cncnc1)[C@@H](C)CO2	none (no result: DENV2 CPE rescue)
O=C(CCSc1nnc(-c2ccccc2)o1)N1CCOCC1	DENV2 CPE rescue 27 (no result: E-selectin induc)
C[C@H](CO)N1C[C@H](C)[C@H](CN(C)C)Oc2c(NS(C)(=O)=O)cccc2C1=O	none
COc1ccc(C(=O)Nc2cc(=O)[nH]c3ncnn23)cc1	DENV2 CPE rescue inconclusive, SIRT5 block 31 (no result: E-selectin induc)
CC(=O)c1ccc(NC(=O)COC(=O)CC2CC3CCC2C3)cc1 (stereo not drawn)	none (no result: E-selectin induc)
C[C@H](CO)N1C[C@H](C)[C@H](CN(C)C(=O)Nc2ccccc2C(F)(F)F)OCc2cnnn2CCCC1=O	SIRT5 block 15.8 (no result: E-selectin induc)
C[C@@H]1CN([C@@H](C)CO)C(=O)c2cc(C3=CCCC3)cnc2O[C@H]1CN(C)C(=O)NC1CCCC1	DENV2 CPE rescue 31 (no result: E-selectin induc)
COc1ccc(NC(=O)N2CC(=O)N3[C@H](CO)[C@@H](c4ccc(C#CCC5CCCC5)cc4)[C@@H]3C2)cc1	none
O=C(COc1ccccc1)N/N=C/c1sc(=O)n(Cc2cccc(C(=O)O)c2)c1Cl	SIRT5 block 16 (no result: DENV2 CPE rescue)
O=c1n(-c2ccccc2)c(=O)n2n1CC(COc1ccccc1)=C1[C@@H](CCc3ccccc3)OB(O)C[C@@H]12	none (no result: E-selectin induc)
O=C(NCc1ccccc1Cl)C1CCCN(c2ncnc3c2nc2n3CCCCC2)C1 (stereo not drawn)	none
CO[C@@H]1CC[C@H]2CCN(C)C(=O)[C@@H](C)[C@H](OC)CN(C)C(=O)c3cc(C#N)ccc3OC[C@@H]1O2	none
O=C(Cc1ccccc1)N1CC2(C1)[C@@H](c1ccccc1)[C@@H](CO)N2S(=O)(=O)Cc1ccccc1	DENV2 CPE rescue 35
COc1ccc2c(c1)[C@@H](NC(=O)C(F)(F)F)[C@@H]1CCCC[C@]21c1ccccc1	none
C[C@H]1CN([C@@H](C)CO)C(=O)Cc2cc(NC(=O)Nc3ccccc3)ccc2O[C@H]1CN(C)S(=O)(=O)c1cccs1	DENV2 CPE rescue 33
C[C@@H]1CCCCO[C@H](CN(C)C(=O)C2CCCCC2)[C@@H](C)CN([C@@H](C)CO)C(=O)c2cc(NS(=O)(=O)c3ccc(F)cc3)ccc2O1	SIRT5 block 17
COc1ccc(S(=O)(=O)Nc2ccc3c(c2)C(=O)N([C@H](C)CO)C[C@H](C)[C@@H](CN(C)C(=O)Nc2c(C)noc2C)OCCCC[C@@H](C)O3)cc1	DENV2 CPE rescue 41
O=C(C[C@H]1CC[C@@H]2[C@H](COC[C@H](O)CN2C(=O)c2ccccn2)O1)N1CCN(c2ccccc2)CC1	DENV2 CPE rescue 38.9
O=C(COC(=O)c1ccc(-c2ccc([N+](=O)[O-])cc2)o1)NC(=O)NC12CC3CC(CC(C3)C1)C2	E-selectin induc 149
CC(=O)CC(=O)O[C@@H]1C=C[C@H](NC(=O)OC(C)(C)C)C1	DENV2 CPE rescue 29 (no result: SIRT5 block)
C[C@H]1CN([C@@H](C)CO)C(=O)c2cc(NC(=O)Nc3ccc(F)cc3)ccc2O[C@@H]1CN(C)Cc1ccncc1	none
COc1cccc(NC(=O)N2CC(=O)N3[C@H](C2)[C@H](c2ccc(C#CCC4CCCC4)cc2)[C@@H]3CO)c1	SIRT5 block 25
CN(Cc1ccccc1)S(=O)(=O)c1cccc(C(=O)O)c1	SIRT5 block 31.0 (no result: E-selectin induc)
CCCCNC(=O)N1CCN(C/C=C/c2ccccc2)CC1	none (no result: E-selectin induc)
COc1ccc2c3c(n(C)c2c1)[C@@H](CO)N(C(=O)C1CC1)CC31CN(C(=O)CN(C)C)C1	none
Cn1nc(C(F)(F)F)c(-c2ccc(Br)cc2)c1NC(=O)CSCC(=O)O	DENV2 CPE rescue 58
COCC(=O)N1CC[C@H]2[C@H](CO)Nc3ccc(-c4cccc(C(=O)N(C)C)c4)cc3[C@H]21	none
NC(=O)[C@H]1[C@@H]2C(=O)O[C@@H](c3ccccc3)[C@@H](c3ccccc3)N2[C@@H](c2ccc(O)cc2)[C@]12C(=O)Nc1ccc(C#CC3(O)CCCCCC3)cc12	none (no result: E-selectin induc)
Cc1c(N(C)C(=O)COc2ccc3ccccc3c2)c(=O)n(-c2ccccc2)n1C	E-selectin induc 41.9
C[C@H]1CCCCO[C@H](CN(C)C(=O)NC2CCCCC2)[C@@H](C)CN([C@@H](C)CO)C(=O)c2cc(NS(=O)(=O)c3cccs3)ccc2O1	none
C[C@H]1CN([C@@H](C)CO)C(=O)c2cc(C#CCN(C)C)cnc2O[C@H]1CN(C)C(=O)CCN1CCCCC1	none
CO[C@@H]1CC[C@@H]2CCN(C)C(=O)[C@@H](C)[C@H](OC)CN(C)C(=O)c3cc(C#N)ccc3OC[C@@H]1O2	SIRT5 block 18.5
C[C@H]1CN([C@@H](C)CO)C(=O)c2cc(-c3ccc(C#N)cc3)cnc2O[C@@H]1CN(C)C(=O)c1ccccc1	none
Cc1cccc(Cl)c1NC(=O)NCCCN1CCCCC1C (stereo not drawn)	SIRT5 block 23.1
C[C@@H](O)C#Cc1ccc2c(c1)O[C@@H](CN(C)C(=O)CN(C)C)[C@@H](C)CN([C@@H](C)CO)S2(=O)=O	none
CCC(=O)N1CC2(C1)[C@H](c1ccccc1)[C@H](CO)N2S(=O)(=O)Cc1ccccc1	none
C[C@@H]1CN([C@@H](C)CO)C(=O)c2cc(C#Cc3ccccn3)cnc2O[C@@H]1CN(C)CC1CCCC1	none (no result: DENV2 CPE rescue, SIRT5 block)
C[C@@H]1CCCCO[C@H](CN(C)C)[C@H](C)CN([C@@H](C)CO)C(=O)c2cc(NS(C)(=O)=O)ccc2O1	none (no result: DENV2 CPE rescue, SIRT5 block)
COc1ccccc1C(=O)N1C[C@@H]2[C@H](c3ccccc31)[C@H](CO)N2CC1CCOCC1	none (no result: DENV2 CPE rescue, SIRT5 block)
COCCOC(=O)N1C(=O)[C@@]2(c3cc(C#CCC(C(=O)OC)C(=O)OC)ccc31)[C@H](c1ccccc1OCCO)N1[C@H](c3ccccc3)[C@H](c3ccccc3)OC(=O)[C@H]1[C@@H]2C(=O)NC[C@H](O)c1ccccc1	DENV2 CPE rescue 30.5, SIRT5 block 16.2 (no result: E-selectin induc)
C[C@]12CCC(=O)C[C@@H]1CC[C@@H]1[C@@H]2CC[C@]2(C)C=CC[C@@H]12	none
Cc1ccc(S(=O)(=O)Nc2ccc3c(c2)C(=O)N([C@H](C)CO)C[C@H](C)[C@H](CN(C)C(=O)NC2CCCCC2)O3)cc1	none
C[C@@H]1CN([C@H](C)CO)C(=O)Cc2cc(NC(=O)CCC(F)(F)F)ccc2O[C@H]1CN(C)Cc1ccc(C(=O)O)cc1	none (no result: E-selectin induc)
CO[C@H]1CN(C)C(=O)c2ccc(NC(=O)Nc3cc(F)ccc3F)cc2OC[C@H](C)N(C(=O)c2cnccn2)C[C@@H]1C	none
C[C@@H]1CCCCO[C@@H](CN(C)C(=O)CCC(F)(F)F)[C@H](C)CN([C@H](C)CO)C(=O)c2cc(N(C)C)ccc2O1	none (no result: DENV2 CPE rescue, SIRT5 block)
C[C@@H]1CN([C@H](C)CO)C(=O)c2cc(NC(=O)Cc3cn(C)c4ccccc34)ccc2O[C@H]1CN(C)Cc1ccc(C(=O)Nc2ccccc2N)cc1	none (no result: SIRT5 block)
COc1ccc(CN(C)C[C@H]2OCCCC[C@H](C)Oc3ccc(N(C)C)cc3C(=O)N([C@H](C)CO)C[C@@H]2C)cc1	DENV2 CPE rescue inconclusive
O=c1ccn([C@@H]2O[C@H](CO)[C@@H](O)[C@H]2O)c(=O)[nH]1	none
CCC(=O)Nc1ccc2c(c1)C(=O)N(C)[C@H]1CC[C@@H](CC(=O)NCC3CCCCC3)O[C@@H]1CO2	none
